In data set [1] the target is Heat shock protein beta-1 (Homo sapiens) (UniProt P04792). Kind of data set: Disaggregation of protein aggregates in human HeLa cells expressing HSP27:GFP assessed as number of HSP27:GFP foci per cell at 50 uM for 12 hr in presence of nilotinib by green fluorescent protein based confocal microscopy (rvb = 0.71). An outline of the steps:
(§1)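 Sensor HeLa cells (HSP27:GFP) were kept for 48 h with 5 μM nilotinib, and 50 μM compound was co-added for the final 12 h in 0.5% EtOH vehicle. Green foci per cell (count and mean area) were quantified by fluorescence microscopy. Data are mean ± SD, n = 4–10, about 4700 cells per condition. Comparison was against nilotinib alone by unpaired t test.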

In data set [2] the target is Amyloid-beta precursor protein (Homo sapiens) (UniProt P05067). Kind of data set: Disaggregation of aggregated huamn amyloid beta (1 to 42) fibrils in human SH-SY5Y cells assessed as decrease the area of foci to basal levels at 50 uM for 12 hour by confocal microscopy relative to control. It is filed as cell-based. The essentials:
(§2)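 SH-SY5Y cells were loaded for 16 h with preaggregated synthetic Aβ1–42, then given compound at 50 μM for a further 12 h in 0.5% EtOH vehicle. Cells were fixed, stained with Proteostat and imaged by confocal microscopy. Number and average area of aggregate foci per cell were scored over 10–20 fields, n = 2, about 370 cells per condition. Data are mean ± SD, unpaired t test.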

Data set [3] relates to HeLa. Put plainly: Cytotoxicity against human HeLa cells assessed as reduction in cell viability at 0.1 to 100 uM incubated for 24 to 48 hrs by Alamar blue colorimetric assay. It is filed as cell-based. Conditions: dose lower 0.1 µM, time lower 24 hrs, dose upper 100 µM, time upper 48 hrs. An outline of the steps:
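Resazurin (alamarBlue) metabolic viability read-out in HeLa cells exposed for 24 and 48 h to 0.1, 1, 10, 50 and 100 μM compound.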

Data set [4] has as its target Amyloid-beta precursor protein (Homo sapiens) (UniProt P05067). Put plainly: Disaggregation of aggregated human amyloid beta (1 to 42) preformed fibrils in human SH-SY5Y cells assessed as decrease the number of foci to basal levels at 50 uM for 12 hrs by confocal microscopy relative to control. It is filed as cell-based. An outline of the steps:
as §2

Data set [5] addresses Heat shock protein beta-1 (Homo sapiens) (UniProt P04792). Put plainly: Disaggregation of protein aggregates in human HeLa cells expressing HSP27:GFP assessed as HSP27:GFP foci area per cell cell at 50 uM for 12 hr in presence of nilotinib by green fluorescent protein based confocal microscopy (rvb = 0.71). The essentials: as §1
Data set [6] has as its target Amyloid-beta precursor protein (Homo sapiens) (UniProt P05067). Put plainly: Inhibition of amyloid beta (1 to 42) (unknown origin) aggregation assessed as reduction in fluorescence intensity at 20 uM measured upto 30 h by thioflavin-T fluorescence assay. An outline of the steps:
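Aβ1–42 peptide (10 μM) fibrillation with 20 μM compound was followed over time by thioflavin-T fluorescence, with quercetin as positive control. Inhibition was judged from reduction of final fluorescence intensity.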

Data set [7] has as its target Heat shock protein beta-1 (Homo sapiens) (UniProt P04792). Put plainly: Aggregation in human HeLa cells expressing HSP27:GFP protein in sensor assessed as HSP27:GFP foci area per cell at 5 uM incubated for 48 hrs by green fluorescent protein based confocal microscopy (rvb = 0.6). An outline of the steps:
(§3)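 HeLa cells stably expressing the HSP27:GFP aggregation sensor were exposed to 5 μM nilotinib for 48 h in 0.5% EtOH vehicle. Sensor relocalization to foci was imaged by fluorescence microscopy, and green foci number and average area per cell were scored. Data are mean ± SD, n = 4–10, about 4700 cells per condition, compared by unpaired Student's t test.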

For data set [8] the target is unchanged. Put plainly: Aggregation in human HeLa cells expressing HSP27:GFP protein sensor assessed as number of HSP27:GFP foci per cell at 5 uM incubated for 48 hr by green fluorescent protein based confocal microscopy (rvb = 0.71). An outline of the steps: as §3

Structures are written as SMILES. Active and inactive are the calls of the source. The calls are words filed in the database; no cut-off is given here.

Heat shock protein beta-1 (Homo sapiens), sequence (P04792 whole entry): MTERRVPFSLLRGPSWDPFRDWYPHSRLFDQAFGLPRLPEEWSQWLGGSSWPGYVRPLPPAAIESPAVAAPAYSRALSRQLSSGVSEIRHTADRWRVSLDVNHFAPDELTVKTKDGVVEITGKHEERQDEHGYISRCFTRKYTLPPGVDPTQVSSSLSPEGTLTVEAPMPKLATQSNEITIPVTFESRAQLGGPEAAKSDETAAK
Amyloid-beta precursor protein (Homo sapiens), sequence (P05067 whole entry): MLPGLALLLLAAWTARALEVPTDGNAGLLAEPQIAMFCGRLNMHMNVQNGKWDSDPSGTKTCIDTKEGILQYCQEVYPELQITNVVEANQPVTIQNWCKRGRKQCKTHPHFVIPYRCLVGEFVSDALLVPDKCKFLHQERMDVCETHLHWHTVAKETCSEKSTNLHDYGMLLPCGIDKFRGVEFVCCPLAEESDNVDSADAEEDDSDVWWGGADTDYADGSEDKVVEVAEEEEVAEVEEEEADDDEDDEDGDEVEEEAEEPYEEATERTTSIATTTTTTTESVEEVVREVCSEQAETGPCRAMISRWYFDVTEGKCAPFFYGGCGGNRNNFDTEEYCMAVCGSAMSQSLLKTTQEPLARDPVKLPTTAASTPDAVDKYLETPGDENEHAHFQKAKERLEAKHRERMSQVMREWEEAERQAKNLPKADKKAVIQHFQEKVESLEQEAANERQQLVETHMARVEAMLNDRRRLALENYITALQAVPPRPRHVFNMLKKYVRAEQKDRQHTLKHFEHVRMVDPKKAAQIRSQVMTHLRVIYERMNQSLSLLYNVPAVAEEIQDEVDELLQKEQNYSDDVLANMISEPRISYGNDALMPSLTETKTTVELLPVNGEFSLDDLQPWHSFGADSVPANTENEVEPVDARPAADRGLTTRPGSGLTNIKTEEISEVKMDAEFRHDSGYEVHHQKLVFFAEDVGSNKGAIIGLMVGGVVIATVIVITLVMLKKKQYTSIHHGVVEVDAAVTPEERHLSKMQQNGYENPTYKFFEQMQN

As for `CC(C)CCC[C@@H](C)[C@H]1CC[C@H]2[C@@H]3CC=C4c5c(nc6ccccc6c5-c5ccccc5)CC[C@]4(C)[C@H]3CC[C@]12C`, the figures for the Activity in data set [1], in data set [3] and in data set [5] were 50%, “Non-Toxic” and 50%, respectively. Besides, the result in data set [2] was inactive. The result in data set [4] was Active. Further, the inhibition result in data set [6] was “inactive”.

As to `Cc1c2c(nc3ccccc13)CC[C@@]1(C)C2=CC[C@H]2[C@@H]3CC[C@H]([C@H](C)CCCC(C)C)[C@@]3(C)CC[C@@H]21`, the Activity in data set [1] was 50%; in data set [3], “Non-Toxic”; in data set [5], 50%. Further, the outcome in data set [2] was inactive. Besides, the result in data set [4] was Active. Besides, the inhibition result in data set [6] was “Active”.

For the molecule `CC(C)CCC[C@@H](C)[C@H]1CC[C@H]2[C@@H]3CC=C4c5c(nc6ccc(Cl)cc6c5-c5ccccc5)CC[C@]4(C)[C@H]3CC[C@]12C`, the Activity in data set [1] was 50%; in data set [3], “Non-Toxic”; in data set [5] it was 50%. Moreover, the outcome in data set [2] was Active. Moreover, the outcome in data set [4] was inactive. Besides, in data set [6], the inhibition entry was “inactive”.

Consider `Cc1cn(-c2cc(NC(=O)c3ccc(C)c(Nc4nccc(-c5cccnc5)n4)c3)cc(C(F)(F)F)c2)cn1`, for which the values for the Activity in data set [7] and in data set [8] were 7.5 um2 and 3.96, respectively.

On to `CC(C)CCC[C@@H](C)[C@H]1CC[C@H]2[C@@H]3CC=C4c5c(nc6ccc(Cl)cc6c5-c5ccccc5Cl)CC[C@]4(C)[C@H]3CC[C@]12C`, for which the figures for the Activity in data set [1], in data set [3] and in data set [5] were 50%, “Non-Toxic” and 50%, respectively. Further, the outcome in data set [2] was inactive. In addition, in data set [4], the result was Active. The inhibition result in data set [6] is “Active”.

These data come from ChEMBL document CHEMBL5036371, “Steroid-Quinoline Hybrids for Disruption and Reversion of Protein Aggregation Processes” (ACS Med Chem Lett, 2022).
